Results reported in BindingDB's records for doi:10.1016/j.bmcl.2018.12.060 (Yanbian University College of Pharmacy, 2019).

Molecular target: Hypoxia-inducible factor 1-alpha (Homo sapiens, UniProt Q16665)
Test: Inhibition of HIF1alpha transcriptional activity in human Hep3B cells after 24 hrs in hypoxic condition by HRE-dual luciferase reporter gene assay
How it was run: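 Hep3B cells transiently co-transfected with pGL3-HRE-luciferase and pRL-CMV, after 24 h incubated under hypoxia with or without compound; luciferase activity measured after 24 h, ursolic acid as positive control; mean ± SD of three independent experiments.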

Sequence of Hypoxia-inducible factor 1-alpha (Q16665 whole entry): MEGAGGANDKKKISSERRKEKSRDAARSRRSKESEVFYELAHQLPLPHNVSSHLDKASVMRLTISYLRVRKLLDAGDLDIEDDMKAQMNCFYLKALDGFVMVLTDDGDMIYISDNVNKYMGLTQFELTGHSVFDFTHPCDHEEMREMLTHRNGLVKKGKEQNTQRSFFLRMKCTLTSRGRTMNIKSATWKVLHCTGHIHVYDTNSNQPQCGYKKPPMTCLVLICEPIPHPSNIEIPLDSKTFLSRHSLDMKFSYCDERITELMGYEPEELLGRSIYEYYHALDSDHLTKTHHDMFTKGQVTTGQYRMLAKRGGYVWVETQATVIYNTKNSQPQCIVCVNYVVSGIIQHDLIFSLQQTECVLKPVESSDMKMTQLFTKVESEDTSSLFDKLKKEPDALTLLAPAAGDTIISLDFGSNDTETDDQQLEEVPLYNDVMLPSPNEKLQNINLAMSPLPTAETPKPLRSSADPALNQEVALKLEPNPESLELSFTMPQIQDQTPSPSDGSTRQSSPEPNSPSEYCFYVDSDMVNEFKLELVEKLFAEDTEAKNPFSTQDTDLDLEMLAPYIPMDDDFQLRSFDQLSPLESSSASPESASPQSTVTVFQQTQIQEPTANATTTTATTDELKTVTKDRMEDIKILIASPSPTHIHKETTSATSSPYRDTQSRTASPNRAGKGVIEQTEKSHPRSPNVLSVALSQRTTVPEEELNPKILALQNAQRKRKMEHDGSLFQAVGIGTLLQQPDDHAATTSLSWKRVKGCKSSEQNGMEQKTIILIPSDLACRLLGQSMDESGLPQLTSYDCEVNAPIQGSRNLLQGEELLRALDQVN

SMILES	IC50 [µM]
C[C@H]1[C@H](C)CC[C@]2(C(=O)O)CC[C@]3(C)C(=CC[C@@H]4[C@@]5(C)CC/C(=N\NC(N)=S)C(C)(C)[C@@H]5CC[C@]43C)[C@H]12	88.8
C[C@H]1[C@H](C)CC[C@]2(C(=O)O)CC[C@]3(C)C(=CC[C@@H]4[C@@]5(C)CC/C(=N\NC(N)=O)C(C)(C)[C@@H]5CC[C@]43C)[C@H]12	13.3
Cc1ccc(/C=C2\C[C@]3(C)[C@H]4CC=C5[C@@H]6[C@@H](C)[C@H](C)CC[C@]6(C(=O)O)CC[C@@]5(C)[C@]4(C)CC[C@H]3C(C)(C)\C2=N\NC(=N)N)cc1	> 100
C[C@H]1[C@H](C)CC[C@]2(C(=O)O)CC[C@]3(C)C(=CC[C@@H]4[C@@]5(C)CC(=C\c6ccccc6Cl)/C(=N\NC(=N)N)C(C)(C)[C@@H]5CC[C@]43C)[C@H]12	> 100
C[C@H]1[C@H](C)CC[C@]2(C(=O)O)CC[C@]3(C)C(=CC[C@@H]4[C@@]5(C)CC(=C\c6cccc(Cl)c6)/C(=N\NC(=N)N)C(C)(C)[C@@H]5CC[C@]43C)[C@H]12	> 100
C[C@H]1[C@H](C)CC[C@]2(C(=O)O)CC[C@]3(C)C(=CC[C@@H]4[C@@]5(C)CC(=C\c6ccc([N+](=O)[O-])cc6)/C(=N\NC(=N)N)C(C)(C)[C@@H]5CC[C@]43C)[C@H]12	> 100
C[C@H]1[C@H](C)CC[C@]2(C(=O)O)CC[C@]3(C)C(=CC[C@@H]4[C@@]5(C)CC(=C\c6cccc(Br)c6)/C(=N\NC(=N)N)C(C)(C)[C@@H]5CC[C@]43C)[C@H]12	75.4
C[C@H]1[C@H](C)CC[C@]2(C(=O)O)CC[C@]3(C)C(=CC[C@@H]4[C@@]5(C)CC(=C\c6ccccc6)/C(=N\NC(=N)N)C(C)(C)[C@@H]5CC[C@]43C)[C@H]12	37.8
C[C@H]1[C@H](C)CC[C@]2(C(=O)O)CC[C@]3(C)C(=CC[C@@H]4[C@@]5(C)CC(=C\c6cccc7ccccc67)/C(=N\NC(=N)N)C(C)(C)[C@@H]5CC[C@]43C)[C@H]12	> 100
C[C@H]1[C@H](C)CC[C@]2(C(=O)O)CC[C@]3(C)C(=CC[C@@H]4[C@@]5(C)CC[C@H](O)C(C)(C)[C@@H]5CC[C@]43C)[C@H]12 [3beta-hydroxyurs-12-en-28-oic acid]	> 100
C[C@H]1[C@H](C)CC[C@]2(C(=O)O)CC[C@]3(C)C(=CC[C@@H]4[C@@]5(C)CC(=C\c6cccc(F)c6)/C(=N\NC(=N)N)C(C)(C)[C@@H]5CC[C@]43C)[C@H]12	> 100
C[C@H]1[C@H](C)CC[C@]2(C(=O)O)CC[C@]3(C)C(=CC[C@@H]4[C@@]5(C)CC(=C\c6cccs6)/C(=N\NC(=N)N)C(C)(C)[C@@H]5CC[C@]43C)[C@H]12	22.8
C[C@H]1[C@H](C)CC[C@]2(C(=O)O)CC[C@]3(C)C(=CC[C@@H]4[C@@]5(C)CC(=C\c6ccc(F)cc6)/C(=N\NC(=N)N)C(C)(C)[C@@H]5CC[C@]43C)[C@H]12	> 100
C[C@H]1[C@H](C)CC[C@]2(C(=O)O)CC[C@]3(C)C(=CC[C@@H]4[C@@]5(C)CC(=C\c6ccco6)/C(=N\NC(=N)N)C(C)(C)[C@@H]5CC[C@]43C)[C@H]12	> 100
C[C@H]1[C@H](C)CC[C@]2(C(=O)O)CC[C@]3(C)C(=CC[C@@H]4[C@@]5(C)CC(=C\c6c(Cl)cccc6Cl)/C(=N\NC(=N)N)C(C)(C)[C@@H]5CC[C@]43C)[C@H]12	> 100
C[C@H]1[C@H](C)CC[C@]2(C(=O)O)CC[C@]3(C)C(=CC[C@@H]4[C@@]5(C)CC(=C\c6ccccc6Br)/C(=N\NC(=N)N)C(C)(C)[C@@H]5CC[C@]43C)[C@H]12	> 100
C[C@H]1[C@H](C)CC[C@]2(C(=O)O)CC[C@]3(C)C(=CC[C@@H]4[C@@]5(C)CC(=C\c6ccccc6F)/C(=N\NC(=N)N)C(C)(C)[C@@H]5CC[C@]43C)[C@H]12	> 100

Second part, the molecule after the results:

IC50 [µM]	SMILES
10.3	Cc1ccc(COC(=O)[C@]23CC[C@@H](C)[C@H](C)[C@H]2C2=CC[C@@H]4[C@@]5(C)CC/C(=N\NC(=N)N)C(C)(C)[C@@H]5CC[C@@]4(C)[C@]2(C)CC3)cc1
21.1	C[C@H]1[C@H](C)CC[C@]2(C(=O)OCc3ccc(Cl)cc3)CC[C@]3(C)C(=CC[C@@H]4[C@@]5(C)CC/C(=N\NC(=N)N)C(C)(C)[C@@H]5CC[C@]43C)[C@H]12
> 100	CCOC(=O)[C@]12CC[C@@H](C)[C@H](C)[C@H]1C1=CC[C@@H]3[C@@]4(C)CC/C(=N\NC(=N)N)C(C)(C)[C@@H]4CC[C@@]3(C)[C@]1(C)CC2
> 100	C[C@H]1[C@H](C)CC[C@]2(C(=O)O)CC[C@]3(C)C(=CC[C@@H]4[C@@]5(C)CC/C(=N\NC(=N)N)C(C)(C)[C@@H]5CC[C@]43C)[C@H]12
30.3	C[C@H]1[C@H](C)CC[C@]2(C(=O)OCc3cccc(Cl)c3)CC[C@]3(C)C(=CC[C@@H]4[C@@]5(C)CC/C(=N\NC(=N)N)C(C)(C)[C@@H]5CC[C@]43C)[C@H]12
> 100	CCCCCOC(=O)[C@]12CC[C@@H](C)[C@H](C)[C@H]1C1=CC[C@@H]3[C@@]4(C)CC/C(=N\NC(=N)N)C(C)(C)[C@@H]4CC[C@@]3(C)[C@]1(C)CC2
6.7	COC(=O)[C@]12CC[C@@H](C)[C@H](C)[C@H]1C1=CC[C@@H]3[C@@]4(C)CC/C(=N\NC(=N)N)C(C)(C)[C@@H]4CC[C@@]3(C)[C@]1(C)CC2
40.5	C[C@H]1[C@H](C)CC[C@]2(C(=O)OCc3ccc(Cl)cc3Cl)CC[C@]3(C)C(=CC[C@@H]4[C@@]5(C)CC/C(=N\NC(=N)N)C(C)(C)[C@@H]5CC[C@]43C)[C@H]12
90.4	C[C@H]1[C@H](C)CC[C@]2(C(=O)O)CC[C@]3(C)C(=CC[C@@H]4[C@@]5(C)CC(=C\c6ccc(Cl)cc6Cl)/C(=N\NC(=N)N)C(C)(C)[C@@H]5CC[C@]43C)[C@H]12
13.3	C[C@H]1[C@H](C)CC[C@]2(C(=O)OCc3c(Cl)cccc3Cl)CC[C@]3(C)C(=CC[C@@H]4[C@@]5(C)CC/C(=N\NC(=N)N)C(C)(C)[C@@H]5CC[C@]43C)[C@H]12
